From ChEMBL document CHEMBL1122173, “Effects of conformationally restricted 4-piperazinyl-10H-thienobenzodiazepine neuroleptics on central dopaminergic and cholinergic systems” (J Med Chem, 1982)

How the values were obtained:
[1] = target: Muscarinic acetylcholine receptor; assay: Displacement of [3H]QNB from Muscarinic acetylcholine receptor of rat brain membrane
Mus musculus [2] = assay: Tested for physostigmine lethality at a dose of 10 mg/kg after oral administration in mice; type: functional
Outline: (§1)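 Groups of 10 CFW mice (19-26 g) given test compound in distilled water or 0.5% carboxymethylcellulose 1 h (0.5 h for hyoscine) before physostigmine 1 mg/kg ip. Tremor or death scored at 10, 20 and 60 min after physostigmine (dead at 10 min = 4, dead later = 3, marked tremor = 2, slight tremor = 1, no effect = 0). Value is percent reduction in group score versus control group.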

Mus musculus [3] = assay: Tested for physostigmine lethality at a dose of 20 mg/kg after oral administration in mice; type: functional; outline: as §1
Mus musculus [4] = assay: Tested for physostigmine lethality at a dose of 25 mg/kg after oral administration in mice; type: functional; outline: as §1
Mus musculus [5] = assay: Tested for physostigmine lethality at a dose of 5 mg/kg after oral administration in mice; type: functional; outline: as §1
Mus musculus [6] = assay: Tested for physostigmine lethality at a dose of 2.5 mg/kg after oral administration in mice; type: functional; outline: as §1
Mus musculus [7] = assay: Tested for physostigmine lethality at a dose of 50 mg/kg after oral administration in mice; type: functional; outline: as §1
Mus musculus [8] = assay: Tested for physostigmine lethality at a dose of 15 mg/kg after oral administration in mice; type: functional; outline: as §1
Mus musculus [9] = assay: Tested for physostigmine lethality at a dose of 12 mg/kg after oral administration in mice; type: functional; outline: as §1
Mus musculus [10] = assay: Tested for physostigmine lethality at a dose of 8 mg/kg after oral administration in mice; type: functional; outline: as §1

In the case of `CCc1cc2c(s1)Nc1ccc(F)cc1N=C2N1CCN(C)C(C)C1` (configuration not stated), the IC50 [1] is reported as 97 nM, the Protection (Mus musculus [2]) is reported as 17% and the Protection (Mus musculus [3]) is reported as 42%.
`CN1CCN(C2=Nc3cc(F)ccc3Nc3sc4c(c32)CCCC4)CC1` gave an IC50 [1] of 34 nM, a Protection (Mus musculus [4]) of 71% and a Protection (Mus musculus [5]) of 46%. It also gave a Protection (Mus musculus [2]) of 46%.
With `Cc1cc2c(s1)Nc1ccc(F)cc1N=C2N1CCN(C)CC1` [FLUMEZAPINE] the IC50 [1] was 74 nM, the Protection (Mus musculus [5]) was 64% and the Protection (Mus musculus [2]) was 75%. For the same compound, the Protection (Mus musculus [6]) was 50%.
In the case of `CCc1c(C)sc2c1C(N1CCN(C)CC1)=Nc1cc(F)ccc1N2`, the IC50 [1] is reported as 26 nM, the Protection (Mus musculus [5]) is reported as 60% and the Protection (Mus musculus [2]) is reported as 75%. It also gave a Protection (Mus musculus [3]) of 53%.
`CCc1cc2c(s1)Nc1ccc(F)cc1N=C2N1CC(C)N(C)CC1C` (configuration not stated) was tested, and the IC50 [1] was 247 nM.
With `CC(C)c1csc2c1C(N1CCN(C)CC1)=Nc1cc(F)ccc1N2` the Protection (Mus musculus [7]) was 35% and the IC50 [1] was 26 nM.
For `CN1CCN(C2=Nc3cc(Cl)ccc3Nc3ccccc32)CC1` [CLOZAPINE], the Protection (Mus musculus [8]) was 53%.
`CCc1cc2c(s1)Nc1ccc(F)cc1N=C2N1CCN(C)CC1` showed a Protection (Mus musculus [9]) of 75%, an IC50 [1] of 116 nM and a Protection (Mus musculus [10]) of 18%. For the same compound, the Protection (Mus musculus [2]) was 33%.
For `Cc1sc2c(c1C)C(N1CCN(C)CC1)=Nc1cc(F)ccc1N2`, the IC50 [1] was 9 nM, the Protection (Mus musculus [5]) was 33% and the Protection (Mus musculus [2]) was 74%. It also gave a Protection (Mus musculus [6]) of 5%.
With `CN1CCN(C2=Nc3cc(F)ccc3Nc3sccc32)CC1` the IC50 [1] was 574 nM.
`O=C(CCCN1CCC(O)(c2ccc(Cl)cc2)CC1)c1ccc(F)cc1` [HALOPERIDOL] showed a Protection (Mus musculus [5]) of 0%.
Work on `CCc1cc2c(s1)Nc1ccc(F)cc1N=C2N1CC(C)N(C)C(C)C1` (configuration not stated) yielded a Protection (Mus musculus [7]) of 24% and an IC50 [1] of 258 nM.
`Cc1csc2c1C(N1CCN(C)CC1)=Nc1cc(F)ccc1N2` showed an IC50 [1] of 101 nM, a Protection (Mus musculus [5]) of 65% and a Protection (Mus musculus [2]) of 67%. The Protection (Mus musculus [6]) was 5%.
`Cc1sc2c(c1C(C)C)C(N1CCN(C)CC1)=Nc1cc(F)ccc1N2` gave a Protection (Mus musculus [7]) of 35% and an IC50 [1] of 64 nM.
